# A selection: hits, their analogues and other compounds. The true share with any hit is near 2.5%.
# MC4R antagonist: antagonists of human melanocortin 4 receptor (MC4R). P32245. 0.48% of 360,000 active. inhibition, % at 6.5 µM. MC4R-expressing cells, MTII-stimulated cAMP, LANCE TR-FRET;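 active = inhibition above its plate's cutoff, the mean of tested wells on that plate plus 3 SD, cut at about 29% in these data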;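 note: 0% = Melanotan II alone and 100% = Melanotan II plus saturating MCL0020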
#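 Assay system: U2OS-MC4R stable cell line; Also added: Melanotan II; Technique: Eu-cAMP/anti-cAMP TR-FRET, emission 671 nm; Times: 30-min compound, 1-h challenge, 1-h detection, room temperature.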
# A1 inh: inhibitors of the anti-apoptotic protein A1, read as caspase activation; MEF A1-2A-BIM cells, Caspase-Glo 3/7 luminescence, 3 h; percent of clofoctol response, vehicle zero; caspase activation, % (test concentration not listed); 0.066% of 330,000 active; AID 2462;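 active = over half of replicate activation scores above 10%, or exactly half above 10 with the replicate mean above 10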
# NTR1 ag: activates human neurotensin receptor 1 | activation, % at 20 µM | P30989 | AID 493036 | NTR1-U2OS beta-arrestin-GFP spot imaging, agonist mode | 0.17% of 330,000 active;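 active = activation at or above 40% of the spot to cytoplasm intensity ratio, with at least 20 cells analyzed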;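 note: 0% = DMSO without peptide and 100% = 100 nM NTR1 peptide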
# MC4R barr agon: human MC4R agonism via beta-arrestin; P32245; U2OS MC4R beta-arrestin complementation, luminescence; percent of melanotan II response, DMSO zero; activation, % at 8.9 µM; 0.98% of 360,000 active; AID 540308;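 active = activation above a per-plate cutoff, the mean activation of sample wells on that plate plus 3 SD, cut at about 8% in these data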
# HGIII-sPLA2 inh: Inhibits HGIII-sPLA2 liposome hydrolysis, primary screen; Q9NZ20; QFRET BODIPY PC-A2 liposome hydrolysis, fluorescence; 0.56% of 370,000 active; inhibition, % at 12.2 µM; AID 743126;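 active = inhibition above mean plus 3 SD of compounds lying within the high and low control bounds, cut at about 19% in these data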;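 note: 0% = median of test compound wells and 100% = no enzyme DMSO wells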
# Target sequence (Q9NZ20 whole entry, looked up): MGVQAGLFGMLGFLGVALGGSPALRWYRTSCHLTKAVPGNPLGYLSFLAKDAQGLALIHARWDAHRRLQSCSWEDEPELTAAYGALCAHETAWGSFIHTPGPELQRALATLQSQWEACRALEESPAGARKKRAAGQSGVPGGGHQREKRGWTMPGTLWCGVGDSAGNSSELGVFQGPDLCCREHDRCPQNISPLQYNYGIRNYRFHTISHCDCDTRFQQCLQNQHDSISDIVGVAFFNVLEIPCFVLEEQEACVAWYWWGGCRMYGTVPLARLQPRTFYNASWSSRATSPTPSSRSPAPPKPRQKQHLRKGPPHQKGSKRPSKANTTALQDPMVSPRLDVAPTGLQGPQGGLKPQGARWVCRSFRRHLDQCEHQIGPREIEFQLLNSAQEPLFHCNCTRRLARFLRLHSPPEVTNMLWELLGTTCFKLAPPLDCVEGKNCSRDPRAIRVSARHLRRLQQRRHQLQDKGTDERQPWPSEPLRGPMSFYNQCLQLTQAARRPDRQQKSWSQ
# Granule exo inh: lytic granule exocytosis inhibition; TALL-104 LAMP-1 surface exposure, flow cytometry; cells stimulated with thapsigargin and PMA; inhibition, % at 10 µM; 0.66% of 360,000 active; AID 651702;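 active = inhibition above about 55%, limit read from the data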
# sPLA2 confirm: human GIII-sPLA2 inhibition, confirmation; inhibition, % at 12.2 µM; shares compounds with HGIII-sPLA2 inh; recombinant hGIII-sPLA2, BODIPY PC-A2 QFRET fluorescence; AID 743280; 34% of 2,000 active;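 active = mean inhibition across triplicates above the hit cutoff set in the earlier primary screen, cut at about 19% in these data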;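 note: 0% = enzyme with DMSO and 100% = DMSO wells lacking enzyme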
# 535nm interf: counter-screen for HGIII-sPLA2 inhibitors: 535nm fluorescence interference. shares compounds with HGIII-sPLA2 inh. BODIPY FL product fluorescence interference, QFRET. inhibition, % at 12.2 µM. 8.5% of 2,000 active. AID 743282;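 active = average inhibition above the solvent-only control mean plus 3 SD, cut at about 6% in these data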;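 note: 0% = DMSO with substrate plus product and 100% = DMSO with substrate alone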
# BODIPY interf DR: interferes with 535nm fluorescence in dose response counter-screen; BODIPY FL product fluorescence interference, cell-free; AID 743455; shares compounds with HGIII-sPLA2 inh; 240 tested, under 10 active; IC50, µM;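 active = IC50 at or below 10 µM; inactive = IC50 above 10 µM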
# Starred values were filed as active, the others as inactive; ? = inconclusive; / = no result given; ! = a repeat was not active.
SMILES,MC4R antagonist,A1 inh,NTR1 ag,MC4R barr agon,HGIII-sPLA2 inh,Granule exo inh,sPLA2 confirm,535nm interf,others
CCCCOc1ccc(S(=O)(=O)NNC(=O)c2cc3ccccc3o2)cc1,-2,2,4,5,-40,0,/,/,
COc1cccc(C(=O)c2cc3cc(Cl)ccc3[nH]2)c1,7,0,6,8,-2,-8,/,/,
COC(=O)c1c(NC(C)=O)sc(C)c1C,14,0,1,-2,0,0,/,/,
COc1ccc(-c2ccc3[nH]c4c(c3c2)CCN2C[C@@H]([C@H](C)O)[C@@H](N(C)C(=O)Nc3cc(Cl)cc(Cl)c3)C[C@@H]42)cc1,4,/,/,2,3,21,/,/,
Cn1cc(/C=C2\SC(=S)N(N3CCOCC3)C2=O)c2ccccc21,5,-1,9,3,21*,2,6,0,
Cc1cc(C)cc(N(CC(=O)NC2CCC(C)CC2)S(=O)(=O)c2ccc(Br)s2)c1 (stereo unspecified),/,/,/,/,-1,/,/,/,
CN(C)c1ccc(NC(=O)c2cccc(C(=O)Nc3ccc(N(C)C)cc3)n2)cc1,2,-1,5,2,28*,0,36*,-11,BODIPY interf DR=>122
COc1ccc(N(C)C(=O)c2sc(Cl)nc2C)cc1,17,-1,2,2,3,20,/,/,
Nc1ccc(CC(N)c2csc(Nc3nncc4ccccc34)n2)cc1 (stereo unspecified),2,/,/,-2,11,-8,/,/,
Cc1cccc(-n2c(C)c(-c3ccccc3)[nH]c2=S)c1,-5,0,0,-1,29*,6,33*,0,
Cc1ccc(-c2cc(-c3cccc(F)c3)n[nH]2)c(O)c1,11,0,18,0,-44,5,/,/,
COc1ccccc1NC(=S)NNC(=O)c1nn(C)c(C)c1Br,-6,-1,2,2,44*,-2,29*,6,BODIPY interf DR=>122
CCCC[n+]1ccn(-c2nc3ccccc3nc2[N-]S(=O)(=O)c2ccc(Br)cc2)c1,6,0,2,-1,21*,-9,0,-12,
CC(c1ccco1)N(C(=O)c1cc(Cl)cc(Cl)c1)c1ccccn1 (stereo unspecified),7,1,2,-1,-3,-3,/,/,
N/C(=N\OC(=O)COc1ccc(Br)cc1)c1ccncc1,8,-1,2,6,20*,-5,-1,-10,
CC(=O)Nc1sc2c(c1C(c1ccc(Cl)cc1)N1CCOCC1)CCCC2 (stereo unspecified),18,0,10,0,1,2,/,/,
CCC(=O)Nc1ccc2c(c1)C(=O)N(C)[C@@H]1CC[C@@H](CC(=O)NCCN3CCCCC3)O[C@H]1CO2,/,/,/,/,21*,/,2,-5,
NNc1nc2c(F)cc(F)cc2s1,6,-2,0,4,20*,3,20*,5,
CCN(CC)c1ccc(NC(=O)CSc2nc3ccccc3c(=O)n2-c2ccc(C)cc2)cc1,/,/,/,/,28*,/,30*,-11,BODIPY interf DR=>122
COC(=O)C1=CN(c2ccc(N3CCOCC3)cc2)C(N)=C(C#N)C1c1cccc(OC)c1OC (stereo unspecified),/,/,/,/,20*,-3,-5,-20,
Clc1ccc2nc(CSc3ncn[nH]3)cn2c1,11,0,-1,-1,-3,1,/,/,
O=C(NNC(=S)NC(=O)c1ccccc1)c1cccc([N+](=O)[O-])c1,-3,0,2,-2,25*,5,25*,-1,
C=CCN1C(=O)[C@@H](CC(=O)N2CCSCC2)[C@]2(C(=O)OC)CCCCC=C12,/,/,/,/,12,/,/,/,
O=C(NCC(c1cccs1)N1CCOCC1)c1cc([N+](=O)[O-])ccc1Cl (stereo unspecified),5,0,-3,-2,19*,0,0,-4,
O=C1C(=Cc2cccc(Cl)c2)CCc2ccccc21,/,/,/,/,21*,4,-1,-3,
SMILES,MC4R antagonist,A1 inh,NTR1 ag,MC4R barr agon,HGIII-sPLA2 inh,Granule exo inh,sPLA2 confirm,535nm interf,others
CNC(=O)COC(=O)c1ccccc1C(=O)c1ccc(Cl)c([N+](=O)[O-])c1,26,/,/,-2,0,0,/,/,
O=C(CCCC(=O)OCC(=O)c1ccc(Cl)cc1)NC1CCCCC1,7,1,0,2,-7,2,/,/,
COc1ccc(CN(C)C(=O)c2ccc(COc3ccccc3)cc2)c(OC)c1,-2,0,1,0,-12,18,/,/,
O=C(/C=C/c1cccc(Cl)c1)Nc1ncccn1,9,-2,0,0,3,-6,/,/,
COc1ccc(C2c3ccc4ccccc4c3Oc3ncn(CCCN(C)C)c(=N)c32)cc1 (stereo unspecified),5,1,24,2,-13,1,/,/,
O=[N+]([O-])c1c(NCCCO)cc(SCc2ccco2)c2nonc12,-17,0,18,-4,7,0,/,/,
COc1cccc(-c2nnc(SCC(=O)Nc3ccc(OCc4ccccc4)cc3)n2Cc2ccco2)c1,/,/,/,/,-29,/,/,/,
CC(C)c1onc(C(=O)N(C)Cc2ccccc2)c1[N+](=O)[O-],8,0,1,1,22*,-7,-5,1,
C[C@@H]1[C@H](c2ccccc2)OC(O)([C@H](Cc2ccccc2)NC(=O)OC(C)(C)C)CN1C (stereo partly specified),/,/,/,/,-5,/,/,/,
COC(=O)[C@@]12CCCCC3=C1N(CCC3)C(=O)[C@H]2CC(=O)N1CCC(c2ccccc2)CC1,/,/,/,/,13,/,/,/,
COc1ccccc1NC(=S)NNC(=O)c1nn(C)c(C)c1Cl,-5,0,-2,-1,34*,0,46*,1,BODIPY interf DR=>122
Cc1ccc(-c2csc3nc(-c4ccncc4)[nH]c(=O)c23)cc1,11,0,4,5,1,-9,/,/,
O=C(NNC(=S)NCc1ccccc1)c1ccccc1OC(F)F,2,1,6,-1,20*,-3,31*,3,BODIPY interf DR=>122
CCCCCN1CCCCC(NC(=O)C2CCCCC2)C1=O (stereo unspecified),/,/,/,/,15,/,/,/,
NC(=S)Nn1c(-c2ccccc2)nc2ccccc2c1=O,-6,1,3,1,19*,15,6,0,
S=c1[nH]cc(Cc2ccccc2)s1,-5,?,1,-2,38*,6,27*,-2,
Cc1ccc(C)c(C(=O)COC(=O)c2ccc(C)c(S(=O)(=O)N3CCOCC3)c2)c1,-1,0,2,-1,-11,-3,/,/,
